{
  "source": "ChEMBL document CHEMBL2331336",
  "about": "“Discovery and structure-activity relationship of 1,3-cyclohexyl amide derivatives as novel mGluR5 negative allosteric modulators” (Bioorg Med Chem Lett, 2013)",
  "key": {"[1]": {"molecular_target": "T1, Metabotropic glutamate receptor 1 (Rattus norvegicus, UniProt P23385)", "T1 sequence (P23385 whole entry)": "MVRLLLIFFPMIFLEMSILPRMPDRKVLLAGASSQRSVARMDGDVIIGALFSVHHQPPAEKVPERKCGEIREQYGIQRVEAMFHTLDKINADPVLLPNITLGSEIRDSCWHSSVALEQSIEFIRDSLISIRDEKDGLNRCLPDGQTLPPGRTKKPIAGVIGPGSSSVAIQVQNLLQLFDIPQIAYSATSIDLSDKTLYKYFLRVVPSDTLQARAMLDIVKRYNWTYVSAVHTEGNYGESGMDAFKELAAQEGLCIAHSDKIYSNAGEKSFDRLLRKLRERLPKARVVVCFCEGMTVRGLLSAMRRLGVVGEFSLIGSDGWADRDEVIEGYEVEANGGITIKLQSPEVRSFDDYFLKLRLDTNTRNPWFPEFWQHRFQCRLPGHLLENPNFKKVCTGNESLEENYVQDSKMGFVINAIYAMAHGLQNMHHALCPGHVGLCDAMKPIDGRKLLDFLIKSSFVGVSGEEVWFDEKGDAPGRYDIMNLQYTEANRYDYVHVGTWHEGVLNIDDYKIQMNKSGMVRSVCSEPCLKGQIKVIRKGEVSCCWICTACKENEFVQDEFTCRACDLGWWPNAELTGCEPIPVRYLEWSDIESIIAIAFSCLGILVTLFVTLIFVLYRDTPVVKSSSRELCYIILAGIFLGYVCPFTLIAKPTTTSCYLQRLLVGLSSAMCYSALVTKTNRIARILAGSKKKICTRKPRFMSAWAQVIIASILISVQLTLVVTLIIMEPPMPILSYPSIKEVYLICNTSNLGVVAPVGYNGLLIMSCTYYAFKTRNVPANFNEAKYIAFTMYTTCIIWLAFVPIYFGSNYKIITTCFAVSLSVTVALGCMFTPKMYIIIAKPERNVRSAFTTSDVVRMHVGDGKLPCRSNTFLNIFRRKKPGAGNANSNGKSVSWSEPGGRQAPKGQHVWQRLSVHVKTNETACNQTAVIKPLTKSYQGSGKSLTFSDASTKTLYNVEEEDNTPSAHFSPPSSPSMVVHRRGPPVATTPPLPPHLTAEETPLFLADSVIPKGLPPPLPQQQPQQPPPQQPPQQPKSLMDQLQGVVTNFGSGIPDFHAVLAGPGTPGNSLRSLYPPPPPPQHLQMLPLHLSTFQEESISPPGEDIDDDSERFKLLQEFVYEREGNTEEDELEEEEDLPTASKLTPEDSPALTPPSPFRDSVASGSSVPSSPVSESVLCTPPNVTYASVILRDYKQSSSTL", "experiment": "Agonist activity at rat mGluR1 expressed in HEK293 cells assessed as Ca2+ mobilization by FLIPR assay", "assay_type": "functional, cell-based", "procedure,_shortened": "(§1)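 Rat mGluR1 stably in HEK293 cells (1.5% calf serum medium), seeded 24 h earlier, Fluo-4 loaded 1 h at 37 °C in HBSS/HEPES pH 7.4 with probenecid. Curves fitted with Hill equation.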"}, "[2]": {"experiment": "Drug uptake in CD-1 mouse brain at 10 mg/kg, sc at 1 hr", "assay_type": "ADME, organism-based", "parameters": "dose 10 mg/kg, route subcutaneous", "details": "read-out: Drug uptake", "procedure,_shortened": "(§2)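 CD-1 mice (n = 2), 10 mg/kg SC in 20% hydroxypropyl-β-cyclodextrin in water. Brain and plasma sampled at 1 h; averages reported. Quantification limits were 2 ng/g for brain and 2 ng/mL for plasma. Kupp is the ratio of unbound brain to unbound plasma concentration.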"}, "Liver microsomes [3]": {"tested_on": "Liver microsomes", "experiment": "Intrinsic clearance in rat liver microsomes", "assay_type": "ADME, Microsome"}, "[4]": {"experiment": "Plasma concentration in Sprague-Dawley rat at 10 mg/kg, po at 1 hr", "assay_type": "ADME, organism-based", "parameters": "dose 10 mg/kg, route oral"}, "Liver microsomes [5]": {"tested_on": "Liver microsomes", "experiment": "Intrinsic clearance in human liver microsomes", "assay_type": "ADME, Microsome", "parameters": "unit not given here"}, "Liver": {"tested_on": "Liver", "experiment": "Intrinsic clearance in mouse liver microsomes", "assay_type": "ADME, Microsome"}, "[6]": {"experiment": "Ratio of drug uptake in brain to plasma of Sprague-Dawley rat at 10 mg/kg, po at 1 hr", "assay_type": "ADME, organism-based", "parameters": "dose 10 mg/kg, route oral", "details": "read-out: BPR"}, "[7]": {"experiment": "Ratio of drug uptake in brain to plasma of CD-1 mouse at 10 mg/kg, sc at 1 hr", "assay_type": "ADME, organism-based", "parameters": "dose 10 mg/kg, route subcutaneous", "details": "read-out: BPR", "procedure,_shortened": "as §2"}, "[8]": {"experiment": "Ratio of fraction unbound in brain to plasma of CD-1 mouse brain at 10 mg/kg, sc at 1 hr", "assay_type": "ADME, organism-based", "parameters": "dose 10 mg/kg, route subcutaneous", "details": "in vivo", "procedure,_shortened": "as §2"}, "[9]": {"experiment": "Plasma concentration in CD-1 mouse at 10 mg/kg, sc at 1 hr", "assay_type": "ADME, organism-based", "parameters": "dose 10 mg/kg, route subcutaneous", "procedure,_shortened": "as §2"}, "Plasma": {"tested_on": "Plasma", "experiment": "Fraction unbound in mouse plasma", "assay_type": "ADME, cell-free"}, "[10]": {"molecular_target": "T1, Metabotropic glutamate receptor 1", "experiment": "Antagonist activity at rat mGluR1 expressed in HEK293 cells assessed as inhibition of Ca2+ mobilization by FLIPR assay", "assay_type": "functional, cell-based", "procedure,_shortened": "as §1"}, "[11]": {"experiment": "Fraction unbound in mouse brain", "assay_type": "ADME, tissue-based"}, "[12]": {"molecular_target": "T2, Metabotropic glutamate receptor 5 (Homo sapiens, UniProt P41594)", "T2 sequence (P41594 whole entry)": "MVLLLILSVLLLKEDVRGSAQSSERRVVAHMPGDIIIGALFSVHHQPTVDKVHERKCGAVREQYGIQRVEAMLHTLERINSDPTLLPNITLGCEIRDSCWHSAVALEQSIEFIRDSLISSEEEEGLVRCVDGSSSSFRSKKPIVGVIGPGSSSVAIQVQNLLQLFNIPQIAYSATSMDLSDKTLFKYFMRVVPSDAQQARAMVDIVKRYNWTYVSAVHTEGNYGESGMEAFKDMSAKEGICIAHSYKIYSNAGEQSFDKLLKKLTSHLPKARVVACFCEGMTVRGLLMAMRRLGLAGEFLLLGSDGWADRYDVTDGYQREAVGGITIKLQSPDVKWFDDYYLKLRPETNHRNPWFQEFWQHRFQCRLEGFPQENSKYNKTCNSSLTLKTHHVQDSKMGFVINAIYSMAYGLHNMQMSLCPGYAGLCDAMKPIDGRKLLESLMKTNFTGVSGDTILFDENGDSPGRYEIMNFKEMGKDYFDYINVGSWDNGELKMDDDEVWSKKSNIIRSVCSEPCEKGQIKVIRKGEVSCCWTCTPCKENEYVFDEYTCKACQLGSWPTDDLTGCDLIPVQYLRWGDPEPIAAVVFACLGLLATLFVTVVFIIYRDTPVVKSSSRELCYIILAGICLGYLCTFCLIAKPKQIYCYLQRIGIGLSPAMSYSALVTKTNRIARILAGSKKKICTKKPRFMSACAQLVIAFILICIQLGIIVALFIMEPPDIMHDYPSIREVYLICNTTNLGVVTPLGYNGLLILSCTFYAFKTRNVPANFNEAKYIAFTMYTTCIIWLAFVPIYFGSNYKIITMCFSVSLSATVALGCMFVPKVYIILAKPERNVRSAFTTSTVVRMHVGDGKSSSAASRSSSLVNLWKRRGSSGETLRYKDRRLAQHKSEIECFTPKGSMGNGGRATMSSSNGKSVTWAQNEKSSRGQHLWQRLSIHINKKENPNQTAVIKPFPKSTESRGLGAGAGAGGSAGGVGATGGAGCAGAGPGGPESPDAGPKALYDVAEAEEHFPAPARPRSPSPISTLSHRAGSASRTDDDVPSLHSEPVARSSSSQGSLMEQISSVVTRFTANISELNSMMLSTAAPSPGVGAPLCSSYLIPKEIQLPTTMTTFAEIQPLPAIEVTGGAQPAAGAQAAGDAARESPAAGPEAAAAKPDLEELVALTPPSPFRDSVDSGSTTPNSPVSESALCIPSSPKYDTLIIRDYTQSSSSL", "experiment": "Displacement of [3H]-ABP688 from human mGluR5 expressed in HEK293 cells after 60 mins by scintillation counting", "assay_type": "cell-based"}, "[13]": {"molecular_target": "T2, Metabotropic glutamate receptor 5", "experiment": "Antagonist activity at human mGluR5 expressed in HEK293 cells assessed as inhibition of Ca2+ mobilization by FLIPR assay", "assay_type": "functional, cell-based"}, "[14]": {"experiment": "Drug uptake in Sprague-Dawley rat brain at 10 mg/kg, po at 1 hr", "assay_type": "ADME, organism-based", "parameters": "dose 10 mg/kg, route oral", "details": "read-out: Drug uptake"}},
  "data": [
    {"smiles": "O=C(N[C@H]1CCC[C@]2(CN=C(c3cccc(Cl)c3)O2)C1)c1ccccn1", "values": [
      {"measurement": "EC50", "setting": "[1]", "result": "> 10", "unit": "µM"},
      {"measurement": "concentration at 1 h", "setting": "[2]", "result": 1160, "unit": "nM"},
      {"measurement": "Intrinsic clearance", "setting": "Liver microsomes [3]", "result": 160, "unit": "mL/min"},
      {"measurement": "concentration at 1 h", "setting": "[4]", "result": 8, "unit": "nM"},
      {"measurement": "Intrinsic clearance", "setting": "Liver microsomes [5]", "result": 13},
      {"measurement": "Intrinsic clearance", "setting": "Liver", "result": 8.8, "unit": "mL/min"},
      {"measurement": "Kp at 1 h", "setting": "[6]", "result": 0.6},
      {"measurement": "Kp at 1 h", "setting": "[7]", "result": 1},
      {"measurement": "Ratio", "setting": "[8]", "result": 1.6},
      {"measurement": "concentration at 1 h", "setting": "[9]", "result": 1160, "unit": "nM"},
      {"measurement": "Cp(f)", "setting": "Plasma", "result": 0.3, "unit": "%"},
      {"measurement": "IC50", "setting": "[10]", "result": "> 10", "unit": "µM"},
      {"measurement": "fraction unbound", "setting": "[11]", "result": 0.005},
      {"measurement": "Ki", "setting": "[12]", "result": 0.178, "unit": "µM"},
      {"measurement": "IC50", "setting": "[13]", "result": 0.115, "unit": "µM"},
      {"measurement": "concentration at 1 h", "setting": "[14]", "result": 5, "unit": "nM"}
    ]}
  ]
}
